According to ChEMBL document CHEMBL1152859, “The novel phosphoramidate derivatives of NSAID 3-hydroxypropylamides: synthesis, cytostatic and antiviral activity evaluations” (Eur J Med Chem, 2009):
The source made the active and inactive calls. The rule behind the calls is not given here.

How the values were obtained:
L1210 = test: Cytostatic activity against mouse L1210 cells after 48 hrs by MTT assay; assay type: functional, cell-based; conditions: L1210, 48 h
[1] = Cytostatic activity against human Molt4/C8 cells after 72 hrs by MTT assay; assay type: functional, cell-based; conditions: MOLT-4, 72 h
CCRF-CEM = test: Cytostatic activity against human CEM cells after 72 hrs by MTT assay; assay type: functional, cell-based
HeLa = test: Cytostatic activity against human HeLa cells after 72 hrs by MTT assay; assay type: functional, cell-based
How it was run: (§1)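 Monolayer cells were grown in DMEM with 10% FBS, 2 mM L-glutamine, penicillin and streptomycin at 37 °C under 5% CO2. They were seeded on day 0 at 1 × 10⁴ to 3 × 10⁴ cells/ml and exposed to five 10-fold dilutions (10⁻⁸ to 10⁻⁴ M) for 72 h, with a solvent control. Read-out was MTT. Quadruplicates in three experiments (WI 38: one experiment). IC50 by linear regression of percentage-of-growth.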

MIA PaCa-2 = test: Cytostatic activity against human MIAPaCa2 cells after 72 hrs by MTT assay; assay type: functional, cell-based; conditions: MIA PaCa-2, 72 h; how it was run: as §1
SW-620 = test: Cytostatic activity against human SW620 cells after 72 hrs by MTT assay; assay type: functional, cell-based; conditions: SW-620, 72 h; how it was run: as §1
MCF7 = test: Cytostatic activity against human MCF7 cells after 72 hrs by MTT assay; assay type: functional, cell-based; conditions: MCF7, 72 h; how it was run: as §1
NCI-H460 = test: Cytostatic activity against human H460 cells after 72 hrs by MTT assay; assay type: functional, cell-based; conditions: NCI-H460, 72 h; how it was run: as §1
[2] = tested on: Human immunodeficiency virus 1; test: Antiviral activity against HIV1 3B infected in human CEM cells assessed as inhibition of virus-induced cytopathicity; assay type: functional, organism-based; conditions: CCRF-CEM
[3] = tested on: Human immunodeficiency virus 2; test: Antiviral activity against HIV2 ROD infected in human CEM cells assessed as inhibition of virus-induced cytopathicity; assay type: functional, organism-based; conditions: CCRF-CEM
Human alphaherpesvirus 1 = test: Antiviral activity against Herpes simplex virus 1 infected in HEL cells assessed as inhibition of virus-induced cytopathicity; assay type: functional, organism-based
Human alphaherpesvirus 2 = test: Antiviral activity against Herpes simplex virus 2 infected in HEL cells assessed as inhibition of virus-induced cytopathicity; assay type: functional, organism-based
Vaccinia virus = test: Antiviral activity against Vaccinia virus infected in HEL cells assessed as inhibition of virus-induced cytopathicity; assay type: functional, organism-based; conditions: Orthopoxvirus vaccinia
How it was run: (§2)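 Cell cultures were exposed for 2 h to 100 CCID50 of virus, and residual virus was then removed. Infected cells were further incubated with medium containing varying compound concentrations for 3 days at 37 °C. Virus-induced cytopathogenicity was scored microscopically. EC50 is the concentration giving a 50% reduction of cytopathogenicity.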

Human alphaherpesvirus 3 = test: Antiviral activity against Varicella-Zoster virus infected in HEL cells assessed as inhibition of virus-induced cytopathicity; assay type: functional, organism-based
Cytomegalovirus = test: Antiviral activity against Cytomegalovirus infected in HEL cells assessed as inhibition of virus-induced cytopathicity; assay type: functional, organism-based
How it was run: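 Confluent HEL fibroblasts were infected with CMV strains Davis and AD-169 at 100 PFU per well for 2 h, then virus was removed. Graded concentrations were added in duplicate and cultures kept 7 days at 37 °C. Cytopathogenicity was scored microscopically after ethanol fixation and Giemsa staining. EC50 is the 50% reduction.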

[4] = tested on: Vesicular stomatitis virus; test: Antiviral activity against Vesicular stomatitis virus infected in HEL cells assessed as inhibition of virus-induced cytopathicity; assay type: functional, organism-based; how it was run: as §2
Human respirovirus 3 = test: Antiviral activity against Parainfluenza-3 virus infected in african green monkey Vero cells assessed as inhibition of virus-induced cytopathicity; assay type: functional, organism-based
How it was run: (§3)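 Cells were infected with 100 CCID50 of virus for 2 h, then residual virus was removed. Medium with graded compound concentrations was added and cultures were kept 3 days at 37 °C. Cytopathogenicity was scored microscopically. EC50 is the concentration reducing virus-induced cytopathogenicity by 50%.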

[5] = tested on: Mammalian orthoreovirus 1; test: Antiviral activity against Reovirus 1 infected in african green monkey Vero cells assessed as inhibition of virus-induced cytopathicity; assay type: functional, organism-based; how it was run: as §3
Sindbis virus = test: Antiviral activity against Sindbis virus infected in african green monkey Vero cells assessed as inhibition of virus-induced cytopathicity; assay type: functional, organism-based; how it was run: as §3
Coxsackievirus B4 [6] = test: Antiviral activity against Coxsackievirus B4 infected in african green monkey Vero cells assessed as inhibition of virus-induced cytopathicity; assay type: functional, organism-based; how it was run: as §3
Punta Toro virus = test: Antiviral activity against Punta Toro virus infected in african green monkey Vero cells assessed as inhibition of virus-induced cytopathicity; assay type: functional, organism-based; how it was run: as §3
[7] = tested on: Respiratory syncytial virus; test: Antiviral activity against Respiratory syncytial virus infected in human HeLa cells assessed as inhibition of virus-induced cytopathicity; assay type: functional, organism-based; how it was run: as §3
[8] = tested on: Vesicular stomatitis virus; test: Antiviral activity against Vesicular stomatitis virus infected in human HeLa cells assessed as inhibition of virus-induced cytopathicity; assay type: functional, organism-based; how it was run: as §2
Coxsackievirus B4 [9] = test: Antiviral activity against Coxsackievirus B4 infected in human HeLa cells assessed as inhibition of virus-induced cytopathicity; assay type: functional, organism-based; how it was run: as §3
[10] = Cytostatic activity against human WI38 cells after 72 hrs by MTT assay; assay type: ADME, cell-based; conditions: WI-38, 72 h; how it was run: as §1

## CC(C(=O)NCCCO)c1cccc(Oc2ccccc2)c1 (stereo not given)
L1210
  IC50: 230 µM
[1]
  IC50: 99 µM
CCRF-CEM
  IC50: 71 µM
HeLa
  IC50: > 100 µM
MIA PaCa-2
  IC50: > 100 µM
SW-620
  IC50: > 100 µM
MCF7
  IC50: > 100 µM
NCI-H460
  IC50: > 100 µM
[2]
  Activity: inactive
[3]
  Activity: inactive
Human alphaherpesvirus 1
  Activity: inactive
Human alphaherpesvirus 2
  Activity: inactive
Vaccinia virus
  Activity: inactive
Human alphaherpesvirus 3
  Activity: inactive
Cytomegalovirus
  Activity: inactive
[4]
  Activity: inactive
Human respirovirus 3
  Activity: inactive
[5]
  Activity: inactive
Sindbis virus
  Activity: inactive
Coxsackievirus B4 [6]
  Activity: inactive
Punta Toro virus
  Activity: inactive
[7]
  Activity: inactive
[8]
  Activity: inactive
Coxsackievirus B4 [9]
  Activity: inactive

## O=C(Cc1ccccc1Nc1c(Cl)cccc1Cl)NCCCO
L1210
  IC50: 200 µM
[1]
  IC50: 215 µM
CCRF-CEM
  IC50: 212 µM
HeLa
  IC50: 46 µM
MIA PaCa-2
  IC50: 54 µM
SW-620
  IC50: 36 µM
MCF7
  IC50: 39 µM
NCI-H460
  IC50: 68 µM
[2]
  Activity: inactive
[3]
  Activity: inactive
Human alphaherpesvirus 1
  Activity: inactive
Human alphaherpesvirus 2
  Activity: inactive
Vaccinia virus
  Activity: inactive
Human alphaherpesvirus 3
  Activity: inactive
Cytomegalovirus
  Activity: inactive
[4]
  Activity: inactive
Human respirovirus 3
  Activity: inactive
[5]
  Activity: inactive
Sindbis virus
  Activity: inactive
Coxsackievirus B4 [6]
  Activity: inactive
Punta Toro virus
  Activity: inactive
[7]
  Activity: inactive
[8]
  Activity: inactive
Coxsackievirus B4 [9]
  Activity: inactive

## COC(=O)[C@H](C)NP(=O)(OCCCNC(=O)Cc1c(C)n(C(=O)c2ccc(Cl)cc2)c2ccc(OC)cc12)Oc1ccc(Cl)cc1 (stereo not given in full)
L1210
  IC50: 24 µM
[1]
  IC50: 28 µM
CCRF-CEM
  IC50: 11 µM
HeLa
  IC50: 17 µM
MIA PaCa-2
  IC50: 8 µM
SW-620
  IC50: 15 µM
MCF7
  IC50: 16 µM
NCI-H460
  IC50: 18 µM
[10]
  IC50: 16 µM
[2]
  Activity: inactive
[3]
  Activity: inactive
Human alphaherpesvirus 1
  Activity: inactive
Human alphaherpesvirus 2
  Activity: inactive
Vaccinia virus
  Activity: inactive
Human alphaherpesvirus 3
  Activity: inactive
Cytomegalovirus
  Activity: inactive
[4]
  Activity: inactive
Human respirovirus 3
  Activity: inactive
[5]
  Activity: inactive
Sindbis virus
  Activity: inactive
Coxsackievirus B4 [6]
  Activity: inactive
Punta Toro virus
  Activity: inactive
[7]
  Activity: inactive
[8]
  Activity: inactive
Coxsackievirus B4 [9]
  Activity: inactive

## CC(C(=O)NCCCO)c1cccc(C(=O)c2ccccc2)c1 (stereo not given)
L1210
  IC50: 273 µM
[1]
  IC50: 97 µM
CCRF-CEM
  IC50: 71 µM
HeLa
  IC50: > 100 µM
MIA PaCa-2
  IC50: > 100 µM
SW-620
  IC50: > 100 µM
MCF7
  IC50: > 100 µM
NCI-H460
  IC50: > 100 µM
[2]
  Activity: inactive
[3]
  Activity: inactive
Human alphaherpesvirus 1
  Activity: inactive
Human alphaherpesvirus 2
  Activity: inactive
Vaccinia virus
  Activity: inactive
Human alphaherpesvirus 3
  Activity: inactive
Cytomegalovirus
  Activity: inactive
[4]
  Activity: inactive
Human respirovirus 3
  Activity: inactive
[5]
  Activity: inactive
Sindbis virus
  Activity: inactive
Coxsackievirus B4 [6]
  Activity: inactive
Punta Toro virus
  Activity: inactive
[7]
  Activity: inactive
[8]
  Activity: inactive
Coxsackievirus B4 [9]
  Activity: inactive

## COc1ccc2c(c1)c(CC(=O)NCCCO)c(C)n2C(=O)c1ccc(Cl)cc1
L1210
  IC50: 179 µM
[1]
  IC50: 113 µM
CCRF-CEM
  IC50: 78 µM
HeLa
  IC50: 26 µM
MIA PaCa-2
  IC50: 44 µM
SW-620
  IC50: 47 µM
MCF7
  IC50: 22 µM
NCI-H460
  IC50: > 100 µM
[2]
  Activity: inactive
[3]
  Activity: inactive
Human alphaherpesvirus 1
  Activity: inactive
Human alphaherpesvirus 2
  Activity: inactive
Vaccinia virus
  Activity: inactive
Human alphaherpesvirus 3
  Activity: inactive
Cytomegalovirus
  Activity: inactive
[4]
  Activity: inactive
Human respirovirus 3
  Activity: inactive
[5]
  Activity: inactive
Sindbis virus
  Activity: inactive
Coxsackievirus B4 [6]
  Activity: inactive
Punta Toro virus
  Activity: inactive
[7]
  Activity: inactive
[8]
  Activity: inactive
Coxsackievirus B4 [9]
  Activity: inactive

## CC(C)Cc1ccc(C(C)C(=O)NCCCO)cc1 (stereo not given)
L1210
  IC50: 213 µM
[1]
  IC50: 93 µM
CCRF-CEM
  IC50: 55 µM
HeLa
  IC50: > 100 µM
MIA PaCa-2
  IC50: ≥ 100 µM
SW-620
  IC50: > 100 µM
MCF7
  IC50: > 100 µM
NCI-H460
  IC50: > 100 µM
[2]
  Activity: inactive
[3]
  Activity: inactive
Human alphaherpesvirus 1
  Activity: inactive
Human alphaherpesvirus 2
  Activity: inactive
Vaccinia virus
  Activity: inactive
Human alphaherpesvirus 3
  Activity: inactive
Cytomegalovirus
  Activity: inactive
[4]
  Activity: inactive
Human respirovirus 3
  Activity: inactive
[5]
  Activity: inactive
Sindbis virus
  Activity: inactive
Coxsackievirus B4 [6]
  Activity: inactive
Punta Toro virus
  Activity: inactive
[7]
  Activity: inactive
[8]
  Activity: inactive
Coxsackievirus B4 [9]
  Activity: inactive
